NR2E3 ag-1: human photoreceptor-specific nuclear receptor agonism; Q9Y5X4; CHO-S Gal4-NCOR/VP16-NR2E3 two-hybrid, luciferase; inhibition of corepressor binding, % at 3.98 µM; 360,000 tested, 0.35% active; AID 602229;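 active = inhibition above the mean of all tested compounds plus 3 SD, cut at about 70% in these data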;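 note: 0% = DMSO with NR2E3 transfected cells and 100% = cells lacking NR2E3 construct; higher means lower luciferase signal from less NR2E3 corepressor binding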
Target sequence (Q9Y5X4 whole entry, looked up, the tested form may be a part): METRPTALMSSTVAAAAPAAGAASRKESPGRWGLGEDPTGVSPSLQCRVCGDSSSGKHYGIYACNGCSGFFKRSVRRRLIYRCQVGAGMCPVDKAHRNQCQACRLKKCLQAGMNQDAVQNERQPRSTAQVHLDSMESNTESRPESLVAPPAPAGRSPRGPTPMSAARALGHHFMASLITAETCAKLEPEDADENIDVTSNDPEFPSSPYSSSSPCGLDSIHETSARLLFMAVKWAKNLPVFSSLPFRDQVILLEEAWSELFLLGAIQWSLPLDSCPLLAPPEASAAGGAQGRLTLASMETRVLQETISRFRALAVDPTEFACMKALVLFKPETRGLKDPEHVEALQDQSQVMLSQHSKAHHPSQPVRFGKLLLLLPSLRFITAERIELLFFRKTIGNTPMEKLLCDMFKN
PG9 binder: binds the HIV-1 gp120 antibody PG9 | TR-FRET gp120-PG9 antibody binding | inhibition, % at 6.7 µM | 360,000 tested, 0.43% active; in the data active = inhibition above about 8.5%
NR1D1 modulator: modulators of human Rev-erb alpha DNA binding; activity, % at 10 µM; 370,000 tested, 0.79% active; P20393; Rev-erbα–FITC-DNA binding, fluorescence polarization, 90 min;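 active = activity above about 14%, limit read from the data; passing the limit was not always enough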;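 note: 0% = DMSO wells with 35 nM protein and 100% = DMSO wells with 750 nM protein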
NR2E3 ag-2: NR2E3 (human) agonism | Q9Y5X4 | inhibition of corepressor binding, % at 4.78 µM | AID 2300 | GST-NR2E3/biotin-RetCOR TR-FRET, 1536-well | 320,000 tested, 0.12% active;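 active = percent inhibition above the cutoff of mean plus 3 SD of all tested compounds, set per screening campaign, cut at about 20% in these data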;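 note: 0% = DMSO wells and 100% = biotin wells as full block of FRET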
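Assay system: NR2E3–RetCOR corepressor complex. Quantity: 1.35 nM GST-NR2E3. Buffer or medium: pH 7.5 Tris-based buffer. Reagent: biotinylated RetCOR corepressor at 7 nM final. Schedule: 5 h at 4 °C. Detection: TR-FRET, emission read at 617 and 671 nm. Replicates: one well per compound, singlicate testing.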
PG9 binder conf: confirmation of small molecules binding HIV-1 gp120 antibody PG9 | TR-FRET PG9 antibody binding, biochemical | 1,500 tested, 90% active | inhibition, % at 6.7 µM | AID 651571 | shares compounds with PG9 binder; in the data active = inhibition above about 9%
PGV04 Ab binding: PGV04 control antibody binding, counter-screen; shares compounds with PG9 binder; TR-FRET PGV04 antibody-gp120 binding, biochemical; inhibition, % at 6.7 µM; 1,500 tested, 95% active; AID 651604; in the data active = inhibition above about 9.5%
PG9 binder DR: small molecules binding HIV-1 gp120 antibody PG9. TR-FRET PG9 antibody-gp120 binding inhibition. 95 tested, under 10 active. IC50, µM. shares compounds with PG9 binder. AID 651848; in the data active = IC50 below about 10 µM
PGV04 binding DR: binds control antibody PGV04 in PG9 counter-screen. shares compounds with PG9 binder. TR-FRET binding to control antibody PGV04. IC50, µM. 95 tested, 20% active. AID 651937
PG126 binding DR: counter-screen for PG9 binders: binding to control antibody PG126. IC50, µM. 95 tested, 20% active. shares compounds with PG9 binder. TR-FRET binding to antibody PG126, counterscreen
NR1D1 mod conf: Rev-erb alpha (human) modulation, hit confirmation. 3,000 tested, 61% active. Rev-erb alpha FITC-DNA binding, fluorescence polarization, 90 min. activation, % at 25 µM. shares compounds with NR1D1 modulator;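 active = activation at or above a set limit, or at least 3 SD above the negative control mean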;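 note: 0% = 35 nM protein with DMSO and 100% = 750 nM protein high control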
RORg DNA counter: RORgamma DNA-binding activity, dose-response counter-screen; shares compounds with NR1D1 modulator; purified RORgamma protein-FITC-DNA binding, fluorescence polarization; IC50, µM; 910 tested, 8% active; AID 1259320;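 active = Compounds whose fitted half-maximal concentration for disrupting protein-DNA binding is below 10 micromolar; the record names Rev-erb in its text, so the target is in doubt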
The depositor's hits bear a star; i = inactive; / = not tested or not shown. In the library only some 1.4% were active in any assay of this set; here they are far more common. Cut-off read from the data, not from the text of the source, unless noted: active = IC50 below about 9 µM; inactive = the rest.

SMILES | NR2E3 ag-1 | PG9 binder | NR1D1 modulator | NR2E3 ag-2 | PG9 binder conf | PGV04 Ab binding | NR1D1 mod conf | others
C=CCn1c(SCc2nc3ccccc3c(=O)[nH]2)nc2scc(C3CC3)c2c1=O | -2.3 | 14.7* | 25.8* | 8.0 | 16.9* | 28.8* | 22.1*
COc1ccc(C(=O)Nc2nc3ccc(S(C)(=O)=O)cc3s2)cc1OC | -6.4 | 21.8* | 30.3* | 1.1 | 27.8* | 40.2* | 24.8*
COc1ccc(C2(C)NC(=O)N(CC(=O)Nc3ccc(-c4nc5ccc(C)cc5s4)cc3)C2=O)cc1 (stereo not drawn) | -116.8 | -1.6 | -7.2 | 2.4 | / | / | /
Cc1ccc(C(=O)Nc2nc3ccc(S(C)(=O)=O)cc3s2)cc1C | -6.6 | 20.7* | 25.6* | 0.4 | 32.2* | 50.9* | 21.3*
CCN(CC)c1ccc(C(=O)NNC(=O)CCl)cc1 | -9.7 | -3.0 | -8.6 | -3.4 | / | / | /
COC(=O)c1c(NC(=O)c2ccn(C)n2)sc2c1CCC2 | -4.3 | 9.0* | 20.0* | 3.1 | 7.1 | 12.5* | -4.7
O=C1NC[C@@H](CCCCN2C[C@H](Cc3ccccc3)N(CCc3ccc(O)cc3)C(=O)C2=O)N(CC2CCCCC2)C1=O | -11.2 | -0.4 | 2.5 | / | / | / | /
CCOC(=O)c1cc(C(=O)OCC)c2cc(Br)ccc2n1 | 0.6 | 11.4* | 39.8* | 15.1 | 12.1* | 17.1* | 37.7* | RORg DNA counter=>40
CCOC(=O)N1CCC(NC(=O)c2ccc3c(c2)N(Cc2ccc(C)cc2)CCS3)CC1 | -3.8 | 22.5* | 29.9* | 1.7 | 30.6* | 43.7* | 6.9
Oc1ccc(Br)cc1C1Nc2ccccc2S1 (stereo not drawn) | -46.1 | 24.8* | 151.7* | -7.7 | 20.6* | 43.6* | 88.6* | RORg DNA counter=>40
c1ccc(-c2noc(-c3ccncc3)n2)nc1 | -117.1 | -1.8 | -1.9 | 3.8 | / | / | /
Cc1ccc(C(=O)OCc2cc3ccccc3[nH]c2=O)cc1 | -13.8 | 15.1* | 23.1* | 16.8 | 24.4* | 31.1* | 16.7*
O=S1(=O)c2ccc(Br)cc2OC[C@H](Cc2ccccc2)N1Cc1cn(Cc2ccc(F)cc2)nn1 | / | / | -8.1 | / | / | / | /
Cc1sc2nc(Cc3ccccc3)[nH]c(=O)c2c1-c1ccccc1 | 7.5 | 34.7* | 69.7* | 14.2 | 44.2* | 65.1* | 87.2* | RORg DNA counter=i
Cc1nc(SCc2ccccc2)c2oc3ccccc3c2n1 | -0.2 | 0.1 | 2.4 | 4.1 | / | / | /
COC(=O)C1CN(Cc2ccccc2)CCS(=O)(=O)N1Cc1cn(Cc2ccc(Cl)cc2)nn1 (stereo not drawn) | / | / | -6.0 | / | / | / | /
COc1ccc(C)cc1Nc1nc(-c2ccccc2O)nc2ccccc12 | 1.9 | 11.3* | 83.3* | 0.1 | 2.5 | 5.4 | 58.9* | RORg DNA counter=i
COc1ccc(CNC(=O)[C@@H](Cc2ccccc2)NC(=O)[C@H]2O[C@@H](n3cnc4c(=O)[nH]c(N)nc43)[C@H](O)[C@@H]2O)cc1 | / | 0.4 | -4.1 | / | / | / | /
CCOC(=O)c1ccccc1NC(=O)c1cn(-c2ccc(C)c(C)c2)c(=O)c2ccccc12 | -26.9 | 0.6 | 0.2 | 3.6 | / | / | /
CN(C)c1cccc(-c2cnc(N3CCC(C(N)=O)CC3)s2)c1 | / | / | 5.4 | / | / | / | /
Cc1nc2c(c(=O)c3ccccc3n2C)c(=O)n1C1CCCC1 | / | -1.0 | -2.8 | / | / | / | /
C[C@@H]1CN([C@@H](C)CO)C(=O)CCCn2nncc2CO[C@@H]1CN(C)S(=O)(=O)c1ccc2ccccc2c1 | -5.4 | 2.2 | -7.5 | / | / | / | /
CC(=O)c1ccc(Nc2ncnc3ccc(Br)cc23)cc1 | -10.9 | 10.8* | 121.5* | / | 20.2* | 56.0* | 119.1* | RORg DNA counter=>40
O=C(O)CN1C(=O)/C(=C/c2ccc(N3CCCCC3)o2)SC1=S | -11.9 | 0.1 | -0.8 | 1.2 | / | / | /
COc1ccc2oc(C(=O)Nc3nccs3)c(C)c2c1 | -198.8 | 12.2* | 35.6* | -10.1 | 21.3* | 46.2* | 16.6
SMILES | NR2E3 ag-1 | PG9 binder | NR1D1 modulator | NR2E3 ag-2 | PG9 binder conf | PGV04 Ab binding | NR1D1 mod conf | others
Fc1cccc2sc(Nc3nc4c(F)cccc4s3)nc12 | -18.0 | 22.8* | 67.7* | 1.8 | 23.6* | 37.6* | 58.0* | RORg DNA counter=>40
Cc1ccc(NC(=O)Nc2nc3ccc(S(C)(=O)=O)cc3s2)cc1 | 8.8 | 33.8* | 19.3* | / | 31.1* | 41.8* | 7.7
Cc1ccc2nc3c(cc(C(=O)NC4CCS(=O)(=O)C4)n3Cc3ccccc3)c(=O)n2c1 (stereo not drawn) | -9.2 | 22.8* | 25.8* | -0.2 | 19.5* | 30.8* | 0.4
CC(C)CNc1ccc2c(c1)OC[C@@H](CC(C)C)NS2(=O)=O | / | / | 3.0 | / | / | / | /
CC(=O)O[C@@H]1CCC[C@@]2(C(=O)N(Cc3ccccc3)c3ccc(-c4c(C)noc4C)cc32)[C@H]1NC(=O)CCc1ccccc1 | / | / | -2.2 | / | / | / | /
CCCC1CCC2(CCC(=O)N2CCOC)CC1 (stereo not drawn) | / | / | 2.9 | / | / | / | /
COC(=O)c1cc(C2(c3c[nH]c4ccccc34)CCN(C(=O)OC(C)(C)C)CC2)n2ccccc12 | / | / | 0.2 | / | / | / | /
CC(=O)c1cccc(NC(=O)CCc2nc3sc4c(c3c(=O)[nH]2)CCCC4)c1 | -29.3 | 13.5* | 23.3* | 0.5 | 10.9* | 23.8* | 17.8*
C#CCNC(=O)C[C@@H]1C(=O)N2CCCC3=C2[C@@]1(C(=O)OCC)CCC3 | / | / | -1.4 | / | / | / | /
CCCNC(=O)c1ccc2c(=O)n3c(-c4ccc(C)cc4)csc3nc2c1 | 12.7 | 24.2* | 25.9* | 8.2 | 36.6* | 67.9* | 24.2*
COC(=O)[C@]12C[C@H](CC(=O)N3CCSCC3)C(=O)N(Cc3ccc(Cl)cc3Cl)C1=C[C@H](COCc1ccccc1)O[C@@H]2C | / | / | -7.3 | / | / | / | /
CCOc1ccc(OCC)c(NC(=O)c2[nH]c(C)c(C(C)=O)c2C)c1 | -24.2 | 15.9* | 59.0* | 10.7 | 10.9* | 8.2 | 51.5* | PG9 binder DR=>67;PGV04 binding DR=3.55*;PG126 binding DR=3.91*;RORg DNA counter=>40
CCc1nc2ccccc2c(C(=O)OCc2nc3ccccc3c(=O)[nH]2)c1C | -32.7 | 24.6* | 32.4* | / | 14.0* | 16.8* | 28.1* | RORg DNA counter=>40
CC1Cc2ccccc2N1C(=S)NC(=O)c1cccc(Br)c1 (stereo not drawn) | 25.9 | -1.2 | -2.1 | -2.3 | / | / | /
Cc1cccc(C(=O)Nc2nc3ccc(S(C)(=O)=O)cc3s2)c1 | -148.4 | 34.4* | 35.8* | / | 14.9* | 37.7* | 21.9*
COc1ccc(-c2nn(-c3ccccc3)cc2/C=N/N=C(N)N)cc1OC | 0.3 | -0.5 | -3.0 | -1.1 | / | / | /

Assay outcomes as filed in PubChem BioAssay.
